Results taken from ChEMBL document CHEMBL1126988, “Quinolone antibacterials containing the new 7-[3-(1-aminoethyl)-1- pyrrolidinyl] side chain: the effects of the 1-aminoethyl moiety and its stereochemical configurations on potency and in vivo efficacy” (J Med Chem, 1993).
≈ marks a conversion by molar mass, not a printed value.

How the values were obtained:
Format in all cases: functional
Escherichia coli [1] = assay: Antibacterial activity against Escherichia coli Vogel after oral administration in mouse; conditions: Escherichia coli, po; read-out: PD50
Streptococcus pyogenes [2] = assay: Minimum inhibitory concentration was evaluated in vitro against Streptococcus pyogenes C 203
Method in brief: (§1)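 Standard microtitration broth assay against a panel of 10 Gram-positive and Gram-negative organisms. MIC read in µg/mL and averaged over multiple experiments.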

Streptococcus pneumoniae = assay: Minimum inhibitory concentration was evaluated in vitro against Streptococcus pneumoniae SV-1; method in brief: as §1
Enterobacter cloacae = assay: Minimum inhibitory concentration in vitro against Enterobacter cloacae MA 2646; conditions: Enterobacter cloacae; read-out: MIC
Staphylococcus aureus [3] = assay: Minimum inhibitory concentration was evaluated in vitro against Staphylococcus aureus H 228; method in brief: as §1
Enterococcus faecalis = assay: Minimum inhibitory concentration was evaluated in vitro against Enterococcus faecalis MGH-2; method in brief: as §1
Streptococcus pyogenes [4] = assay: Antibacterial activity measured as mouse protection against Streptococcus pyogenes C 203 after subcutaneous administration; conditions: Streptococcus pyogenes, C 203, sc; read-out: PD50
Escherichia coli [5] = assay: Antibacterial activity against Escherichia coli Vogel after subcutaneous administration in mouse; conditions: Escherichia coli, sc; read-out: PD50
Streptococcus pyogenes [6] = assay: Compounds were evaluated in vivo for antibacterial activity for mouse protection against Streptococcus pyogenes C 203 after oral administration; conditions: Streptococcus pyogenes, C 203, po; read-out: PD50
Escherichia coli [7] = assay: Antibacterial activity in vitro against Escherichia coli Vogel; conditions: Escherichia coli; read-out: MIC; method in brief: as §1
Pseudomonas aeruginosa = assay: Minimum inhibitory concentration was evaluated in vitro against Pseudomonas aeruginosa UI-18; conditions: Pseudomonas aeruginosa; read-out: MIC; method in brief: as §1
Providencia rettgeri = assay: Minimum inhibitory concentration was evaluated in vitro against Providencia rettgeri M1771; conditions: Providencia rettgeri; read-out: MIC; method in brief: as §1
Staphylococcus aureus [8] = assay: Minimum inhibitory concentration was evaluated in vitro against Staphylococcus aureus UC 76; method in brief: as §1
Klebsiella pneumoniae = assay: Minimum inhibitory concentration was evaluated in vitro against Klebsiella pneumoniae MGH2; conditions: Klebsiella pneumoniae; read-out: MIC; method in brief: as §1
[9] = Streptococcus pyogenes, read-out: MIC
[10] = Streptococcus pneumoniae, read-out: MIC
[11] = Staphylococcus aureus, read-out: MIC
[12] = Enterococcus faecalis, read-out: MIC

Structure (SMILES) | ED50 (Escherichia coli [1]) [mg/kg] | MIC (Streptococcus pyogenes [2]; [9]) [µg/mL] | MIC (Streptococcus pneumoniae; [10]) [µg/mL] | MIC (Enterobacter cloacae) [µg/mL] | MIC (Staphylococcus aureus [3]; [11]) [µg/mL] | MIC (Enterococcus faecalis; [12]) [µg/mL] | ED50 (Streptococcus pyogenes [4]) [mg/kg] | ED50 (Escherichia coli [5]) [mg/kg] | ED50 (Streptococcus pyogenes [6]) [mg/kg] | MIC (Escherichia coli [7]) [µg/mL] | MIC (Pseudomonas aeruginosa) [µg/mL] | MIC (Providencia rettgeri) [µg/mL] | MIC (Staphylococcus aureus [8]; [11]) [µg/mL] | MIC (Klebsiella pneumoniae) [µg/mL] | MIC (Streptococcus pyogenes [2]) [µg/mL] | MIC (Streptococcus pneumoniae) [µg/mL] | MIC (Staphylococcus aureus [3]) [µg/mL] | MIC (Enterococcus faecalis) [µg/mL] | MIC (Staphylococcus aureus [8]) [µg/mL]
CCn1cc(C(=O)O)c(=O)c2cc(F)c(N3CCC(N)C3)c(OC)c21 (centres undefined) | 13 | 0.2 (≈ 0.572 µM) | 0.4 (≈ 1.14 µM) | 0.2 (≈ 0.572 µM) | 0.2 (≈ 0.572 µM) | 0.4 (≈ 1.14 µM) | 25 | 7 | 74 | 0.2 (≈ 0.572 µM) | 0.8 (≈ 2.29 µM) | 0.4 (≈ 1.14 µM) | 0.05 (≈ 0.143 µM) | 0.2 (≈ 0.572 µM) |  |  |  |  | 
CCn1cc(C(=O)O)c(=O)c2cc(F)c(N3CCC(C(C)NC)C3)c(OC)c21 (racemic) | 22 | 0.013 (≈ 0.0332 µM) | 0.013 (≈ 0.0332 µM) | 0.8 (≈ 2.04 µM) | 0.025 (≈ 0.0639 µM) | 0.025 (≈ 0.0639 µM) | 0.3 | 4 | 2 | 0.2 (≈ 0.511 µM) | 1.6 (≈ 4.09 µM) | 0.4 (≈ 1.02 µM) | 0.003 (≈ 0.00766 µM) | 0.2 (≈ 0.511 µM) |  |  |  |  | 
COc1c(N2CCC(C)(CN)C2)c(F)cc2c(=O)c(C(=O)O)cn(C3CC3)c12 (centres undefined) | 18 | 0.013 (≈ 0.0334 µM) | 0.013 (≈ 0.0334 µM) | 0.1 (≈ 0.257 µM) | 0.025 (≈ 0.0642 µM) | 0.025 (≈ 0.0642 µM) | 1 | 3 | 5 | 0.1 (≈ 0.257 µM) | 1.6 (≈ 4.11 µM) | 0.4 (≈ 1.03 µM) | 0.006 (≈ 0.0154 µM) | 0.2 (≈ 0.514 µM) |  |  |  |  | 
CCN[C@H](C)[C@H]1CCN(c2cc3c(cc2F)c(=O)c(C(=O)O)cn3C2CC2)C1 (mixture of isomers; form 2) | 13 |  |  | 0.2 |  |  | 1 | 2 | 8 | 0.2 | 6.3 | 0.8 |  | 0.4 | 0.05 | 0.05 | 0.1 | 0.1 | 0.025
CCN[C@H](C)[C@H]1CCN(c2nc3c(cc2F)c(=O)c(C(=O)O)cn3-c2ccc(F)cc2F)C1 (racemic) | 25 | 0.1 (≈ 0.217 µM) | 0.1 (≈ 0.217 µM) | 0.8 (≈ 1.74 µM) | 0.05 (≈ 0.109 µM) | 0.2 (≈ 0.434 µM) | 2 | 13 | 2 | 0.4 (≈ 0.869 µM) | 3.1 (≈ 6.73 µM) | 1.6 (≈ 3.47 µM) | 0.013 (≈ 0.0282 µM) | 0.8 (≈ 1.74 µM) |  |  |  |  | 
CCn1cc(C(=O)O)c(=O)c2cc(F)c(N3CCC(CN)C3)c(F)c21 (centres undefined) | 90 | 0.05 (≈ 0.142 µM) | 0.1 (≈ 0.285 µM) | 0.2 (≈ 0.569 µM) | 0.1 (≈ 0.285 µM) | 0.1 (≈ 0.285 µM) | 5 | 1 | 100 | 0.1 (≈ 0.285 µM) | 0.4 (≈ 1.14 µM) | 0.4 (≈ 1.14 µM) | 0.1 (≈ 0.285 µM) | 0.4 (≈ 1.14 µM) |  |  |  |  | 
CNCC1CCN(c2nc3c(cc2F)c(=O)c(C(=O)O)cn3C2CC2)C1 (centres undefined) | 3 | 0.05 (≈ 0.139 µM) | 0.025 (≈ 0.0694 µM) | 0.2 (≈ 0.555 µM) | 0.2 (≈ 0.555 µM) | 0.2 (≈ 0.555 µM) | 7 | 1 | 21 | 0.1 (≈ 0.277 µM) | 0.8 (≈ 2.22 µM) | 0.4 (≈ 1.11 µM) | 0.025 (≈ 0.0694 µM) | 0.2 (≈ 0.555 µM) |  |  |  |  | 
CCNCC1CCN(c2cc3c(c(N)c2F)c(=O)c(C(=O)O)cn3C2CC2)C1 (centres undefined) | 90 | 0.1 (≈ 0.257 µM) | 0.05 (≈ 0.129 µM) | 0.1 (≈ 0.257 µM) | 0.2 (≈ 0.515 µM) | 0.05 (≈ 0.129 µM) | 11 | 3 | > 100 | 0.1 (≈ 0.257 µM) | 1.6 (≈ 4.12 µM) | 0.8 (≈ 2.06 µM) | 0.025 (≈ 0.0644 µM) | 0.4 (≈ 1.03 µM) |  |  |  |  | 
CCNCC1CCN(c2nc3c(cc2F)c(=O)c(C(=O)O)cn3-c2ccc(F)cc2F)C1 (centres undefined) | 6 | 0.1 (≈ 0.224 µM) | 0.1 (≈ 0.224 µM) | 0.2 (≈ 0.448 µM) | 0.1 (≈ 0.224 µM) | 0.2 (≈ 0.448 µM) | 3 | 4 | 8 | 0.2 (≈ 0.448 µM) | 1.6 (≈ 3.58 µM) | 0.8 (≈ 1.79 µM) | 0.025 (≈ 0.056 µM) | 0.4 (≈ 0.896 µM) |  |  |  |  | 
CCNCC1CCN(c2c(F)c(N)c3c(=O)c(C(=O)O)cn(C4CC4)c3c2F)C1 (centres undefined) | 16 | 0.013 (≈ 0.032 µM) | 0.003 (≈ 0.00738 µM) | 0.05 (≈ 0.123 µM) | 0.013 (≈ 0.032 µM) | 0.025 (≈ 0.0615 µM) | 3 | 2 | 5 | 0.05 (≈ 0.123 µM) | 0.2 (≈ 0.492 µM) | 0.1 (≈ 0.246 µM) | 0.003 (≈ 0.00738 µM) | 0.05 (≈ 0.123 µM) |  |  |  |  | 
NCC1CCN(c2c(F)cc3c(=O)c(C(=O)O)cn(C4CC4)c3c2F)C1 (centres undefined) | 6 | 0.003 (≈ 0.00826 µM) | 0.006 (≈ 0.0165 µM) | 0.013 (≈ 0.0358 µM) | 0.013 (≈ 0.0358 µM) | 0.013 (≈ 0.0358 µM) | 0.4 | 1 | 4 | 0.025 (≈ 0.0688 µM) | 0.2 (≈ 0.55 µM) | 0.1 (≈ 0.275 µM) | 0.003 (≈ 0.00826 µM) | 0.05 (≈ 0.138 µM) |  |  |  |  | 
CCn1cc(C(=O)O)c(=O)c2cc(F)c(N3CCC(N)C3)c(F)c21 (centres undefined) | 3 |  |  |  | 0.2 (≈ 0.593 µM) |  | 7 | 1 | 21 | 0.05 (≈ 0.148 µM) | 0.2 (≈ 0.593 µM) | 0.1 (≈ 0.296 µM) | 0.05 (≈ 0.148 µM) | 0.1 (≈ 0.296 µM) |  |  |  |  | 
